Tests used:
[1] = test system: Human immunodeficiency virus 1; assay: Antiviral activity against Human immunodeficiency virus 1 3B expressing wild-type protease infected in human MT4 cells; type: functional, organism-based
Method in brief: (§1)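 Cell-based antiviral assay in MT4 cells infected with wild-type HIV-1 IIIB, read as EC50. Run in quadruplicate. It was also repeated in the presence of 50% human serum as an indicator of plasma protein binding.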

[2] = test system: Human immunodeficiency virus 1; assay: Antiviral activity against Human immunodeficiency virus 1 isolate M1 expressing protease L10I, M46I, I64V, I84V, L90M, I93L mutant infected in human MT4 cells; type: functional, organism-based; conditions: Human immunodeficiency virus 1, isolate M1, MT4
Method in brief: (§2)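 Cell-based antiviral assay in MT4 cells infected with a multi-PI-resistant HIV-1 mutant carrying clinically observed primary protease mutations. EC50 determined, with all assays run in quadruplicate.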

[3] = test system: Human immunodeficiency virus 1; assay: Antiviral activity against Human immunodeficiency virus 1 isolate M2 expressing protease L10I, I13V, M46I, I50V, L63P, L76V mutant infected in human MT4 cells; type: functional, organism-based; conditions: Human immunodeficiency virus 1, isolate M2, MT4; method in brief: as §2
[4] = test system: Human immunodeficiency virus 1; assay: Antiviral activity against Human immunodeficiency virus 1 isolate M3 expressing protease L10I, K20R, M36I, G48V, I62V, A71V, V82A, I93L mutant infected in human MT4 cells; type: functional, organism-based; conditions: Human immunodeficiency virus 1, isolate M3, MT4
[5] = Cytotoxicity against human MT4 cells; type: cell-based
[6] = test system: Human immunodeficiency virus 1; assay: Antiviral activity against Human immunodeficiency virus 1 3B expressing wild-type protease infected in human MT4 cells in presence of 50% human serum; type: functional, organism-based; method in brief: as §1
[7] = test system: Human immunodeficiency virus 1; assay: Selectivity index, ratio of EC50 for Human immunodeficiency virus 1 isolate M1 expressing protease L10I, M46I, I64V, I84V, L90M, I93L mutant to EC50 for Human immunodeficiency virus 1 3B expressing wild-type protease; type: functional
Method in brief: (§3)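 Fold change is the EC50 against the multi-PI-resistant mutant divided by the EC50 against wild-type HIV-1 IIIB. Both EC50s come from cell-based assays in MT4 cells run in quadruplicate.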

[8] = test system: Human immunodeficiency virus 1; assay: Selectivity index, ratio of EC50 for Human immunodeficiency virus 1 isolate M2 expressing protease L10I, I13V, M46I, I50V, L63P, L76V mutant to EC50 for Human immunodeficiency virus 1 3B expressing wild-type protease; type: functional; method in brief: as §3
[9] = test system: Human immunodeficiency virus 1; assay: Selectivity index, ratio of EC50 for Human immunodeficiency virus 1 isolate M3 expressing protease L10I, K20R, M36I, G48V, I62V, A71V, V82A, I93L mutant to EC50 for Human immunodeficiency virus 1 3B expressing wild-type protease; type: functional; method in brief: as §3
[10] = Selectivity index, ratio of CC50 for human MT4 cells to EC50 for Human immunodeficiency virus 1 3B; type: toxicity, cell-based
Method in brief: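 Selectivity index is calculated as CC50 divided by EC50 against HIV-1 IIIB in the cell-based assay.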

Protease = Protease (Human immunodeficiency virus 1, UniProt Q9YQ12); assay: Inhibition of Human immunodeficiency virus 1 3B protease
[11] = Ratio of EC50 for Human immunodeficiency virus 1 3B expressing wild-type protease to IC50 for Human immunodeficiency virus 1 3B protease

Chain of Protease (Q9YQ12 whole entry): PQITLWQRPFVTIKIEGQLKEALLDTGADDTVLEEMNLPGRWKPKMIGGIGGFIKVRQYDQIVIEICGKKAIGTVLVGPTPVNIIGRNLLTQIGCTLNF

Compound	EC50 [1] [nM]	EC50 [2] [nM]	EC50 [3] [nM]	EC50 [4] [nM]	CC50 [5] [nM]	EC50 [6] [nM]	Ratio EC50 [7]	Ratio EC50 [8]	Ratio EC50 [9]	selectivity ratio [10]	IC50 (Protease) [nM]	Ratio [11]
CC(C)CN(C[C@@H](O)[C@H](Cc1ccccc1)NC(=O)O[C@H]1CO[C@H]2OCC[C@H]21)S(=O)(=O)c1ccc(N)cc1	6.6	11.3	51	2.3	> 9800	17.2	–	–	–	–	–	–
CNc1nc2ccc(S(=O)(=O)N(CC(C)C)C[C@@H](O)[C@H](Cc3ccccc3)NC(=O)O[C@H]3CO[C@H]4OCC[C@H]43)cc2o1	2.3	2.7	3.2	0.9	> 9800	8.3	1.2	1.4	0.4	> 2000	–	–
CC(C)CN(C[C@@H](O)[C@H](Cc1ccccc1)NC(=O)O[C@H]1CO[C@H]2OC[C@H](O)[C@H]21)S(=O)(=O)c1ccc(N)cc1	773	112	204	40.4	–	814	0.1	0.3	<0.1	–	2.9	250
CC(C)CN(C[C@@H](O)[C@H](Cc1ccccc1)NC(=O)O[C@H]1CO[C@H]2OC[C@H](OCc3ccccc3)[C@H]21)S(=O)(=O)c1ccc(N)cc1	1.5	4.7	18	1.7	> 9800	12.1	3.1	12	1.1	> 2000	3.5	–
CC(C)CN(C[C@@H](O)[C@H](Cc1ccccc1)NC(=O)O[C@H]1CO[C@H]2OC[C@H](Oc3ccccc3)[C@H]21)S(=O)(=O)c1ccc(N)cc1	8.9	32.5	249	6.5	> 9800	47.2	3.7	28	0.7	> 2000	–	–
COCCO[C@H]1CO[C@@H]2OC[C@H](OC(=O)N[C@@H](Cc3ccccc3)[C@H](O)CN(CC(C)C)S(=O)(=O)c3ccc(N)cc3)[C@@H]21	15.5	11.9	71.4	6.8	> 9800	37	0.8	4.6	0.4	> 2000	2.5	–
CNc1nc2ccc(S(=O)(=O)N(CC(C)C)C[C@@H](O)[C@H](Cc3ccccc3)NC(=O)O[C@H]3CO[C@H]4OC[C@H](O)[C@H]43)cc2o1	138	125	108	104	–	446	0.9	0.8	0.8	–	–	–
CNc1nc2ccc(S(=O)(=O)N(CC(C)C)C[C@@H](O)[C@H](Cc3ccccc3)NC(=O)O[C@H]3CO[C@H]4OC[C@H](OCc5ccccc5)[C@H]43)cc2o1	0.8	1.7	3.4	1	> 9800	3.7	2.2	4.5	1.3	> 2000	–	–
CNc1nc2ccc(S(=O)(=O)N(CC(C)C)C[C@@H](O)[C@H](Cc3ccccc3)NC(=O)O[C@H]3CO[C@H]4OC[C@H](OCc5ccccc5F)[C@H]43)cc2o1	0.7	1.3	2.1	0.9	> 9800	4	2	3.1	1.3	> 2000	–	–
CNc1nc2ccc(S(=O)(=O)N(CC(C)C)C[C@@H](O)[C@H](Cc3ccccc3)NC(=O)O[C@H]3CO[C@H]4OC[C@H](OCc5cccc(F)c5)[C@H]43)cc2o1	0.6	0.8	1.7	0.8	> 9800	3.7	1.2	2.7	1.3	> 2000	–	–
CNc1nc2ccc(S(=O)(=O)N(CC(C)C)C[C@@H](O)[C@H](Cc3ccccc3)NC(=O)O[C@H]3CO[C@H]4OC[C@H](OCc5ccc(F)cc5)[C@H]43)cc2o1	0.6	1.1	2.3	1	> 9800	4	1.8	3.8	1.6	> 2000	–	–
CNc1nc2ccc(S(=O)(=O)N(CC(C)C)C[C@@H](O)[C@H](Cc3ccccc3)NC(=O)O[C@H]3CO[C@H]4OC[C@H](OCc5ccc(F)cc5F)[C@H]43)cc2o1	0.6	1.1	2.3	0.7	> 9800	5.4	2	4.1	1.3	> 2000	–	–
CNc1nc2ccc(S(=O)(=O)N(CC(C)C)C[C@@H](O)[C@H](Cc3ccccc3)NC(=O)O[C@H]3CO[C@H]4OC[C@H](OCCOC)[C@H]43)cc2o1	8.6	6.9	10.8	4.3	> 9800	24	0.8	1.3	0.5	> 2000	1.5	–
CNc1nc2ccc(S(=O)(=O)N(CC(C)C)C[C@@H](O)[C@H](Cc3ccccc3)NC(=O)O[C@H]3CO[C@H]4OC[C@H](OCOC)[C@H]43)cc2o1	3.4	5	11.2	1.9	> 9800	7	1.2	2.4	0.7	> 2000	–	–
CNc1nc2ccc(S(=O)(=O)N(CC(C)C)C[C@@H](O)[C@H](Cc3ccccc3)NC(=O)O[C@H]3CO[C@H]4OC[C@H](OCSC)[C@H]43)cc2o1	1.3	3.9	9.3	2.2	> 9800	6.7	3	7.1	1.7	> 2000	–	–
COC(=O)N[C@H](C(=O)N[C@@H](Cc1ccccc1)[C@@H](O)CN(Cc1ccc(-c2ccccn2)cc1)NC(=O)[C@@H](NC(=O)OC)C(C)(C)C)C(C)(C)C [ATAZANAVIR]	6.9	58	3.2	60.5	> 9800	13.3	8.4	0.5	8.8	> 2000	–	–
Cc1cccc(C)c1OCC(=O)N[C@@H](Cc1ccccc1)[C@@H](O)C[C@H](Cc1ccccc1)NC(=O)[C@H](C(C)C)N1CCCNC1=O [LOPINAVIR]	13.9	115	307	–	> 9800	63.2	–	–	–	–	–	–

From ChEMBL document CHEMBL2040835, “Disubstituted Bis-THF Moieties as New P2 Ligands in Nonpeptidal HIV-1 Protease Inhibitors” (ACS Med Chem Lett, 2011)
